Calls of active or inactive are those of the source. The rule behind the calls is not given here.
How the values were obtained:
[1] = tested on: Ebolavirus; assay: Antiviral activity against Ebolavirus H. sapiens-wt/1995/Kikwit-9510621 infected in human HeLa cells assessed as inhibition of viral infection pretreated for 2 hrs followed by viral infection and measured after 48 hrs by EboV GP immunostaining based high content imaging analysis; assay type: functional, organism-based; conditions: Orthoebolavirus, H. sapiens-wt/1995/Kikwit-9510621, HeLa; for EC50: read-out: EC50
[2] = tested on: Ebolavirus; assay: Antiviral activity against Ebolavirus H. sapiens-wt/1995/Kikwit-9510621 infected in HFF assessed as inhibition of viral infection pretreated for 2 hrs followed by viral infection and measured after 48 hrs by EboV GP immunostaining based high content imaging analysis; assay type: functional, organism-based; conditions: Orthoebolavirus
[3] = Cytotoxicity against HFF after 2 hrs by high content imaging analysis; assay type: cell-based; conditions: human, HFF cells
[4] = Selectivity index, ratio of CC50 for human HeLa cells to EC50 for Ebolavirus H. sapiens-wt/1995/Kikwit-9510621 infected in human HeLa cells; assay type: toxicity, cell-based; conditions: read-out: Ratio CC50/EC50
[5] = target: Albumin (Homo sapiens, UniProt P02768); assay: Binding affinity to human serum albumin at compound to protein molar ratio of 1:20 after 10 mins by fluorescence spectral analysis; assay type: ADME; conditions: isolated protein
In short: (§1)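 Protein fluorescence spectra recorded while compound was added in increasing amounts. Stern-Volmer binding constant (KSV) derived from the fluorescence change.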

[6] = Binding affinity to AGP (unknown origin) at compound to protein molar ratio of 1:20 after 10 mins by fluorescence spectral analysis; assay type: ADME; conditions: human, isolated protein; in short: as §1
[7] = Toxicity in 6 hrs post fertilized zebrafish embryo assessed as mortality up to 120 hrs post fertilization; set-up: species or system Danio rerio; conditions: in vivo
[8] = Toxicity in 6 hrs post fertilized zebrafish embryo assessed as lethal effect on somite formation up to 50 uM up to 120 hrs post fertilization by inverted microscopic method; set-up: species or system Danio rerio; conditions: in vivo
[9] = Toxicity in 6 hrs post fertilized zebrafish embryo assessed as lethal effect on heart beat up to 50 uM up to 120 hrs post fertilization by inverted microscopic method; assay type: tissue-based, Danio rerio; conditions: in vivo
[10] = Toxicity in 6 hrs post fertilized zebrafish embryo assessed as teratogenic effect by measuring malformation of head up to 50 uM up to 120 hrs post fertilization by inverted microscopic method; assay type: tissue-based, Danio rerio; conditions: in vivo
[11] = Toxicity in 6 hrs post fertilized zebrafish embryo assessed as teratogenic effect by measuring malformation of sacculi/otoliths up to 50 uM up to 120 hrs post fertilization by inverted microscopic method; set-up: species or system Danio rerio; conditions: in vivo
[12] = Toxicity in 6 hrs post fertilized zebrafish embryo assessed as teratogenic effect by measuring malformation of tail up to 50 uM up to 120 hrs post fertilization by inverted microscopic method; assay type: tissue-based, Danio rerio; conditions: in vivo
[13] = Toxicity in 6 hrs post fertilized zebrafish embryo assessed as teratogenic effect by measuring scoliosis up to 50 uM up to 120 hrs post fertilization by inverted microscopic method; set-up: species or system Danio rerio; conditions: in vivo
[14] = Toxicity in 6 hrs post fertilized zebrafish embryo assessed as teratogenic effect by measuring effect on heart beat frequency up to 50 uM up to 120 hrs post fertilization by inverted microscopic method; set-up: species or system Danio rerio; conditions: in vivo
[15] = Toxicity in 6 hrs post fertilized zebrafish embryo assessed as teratogenic effect by measuring pericardial edema up to 50 uM up to 120 hrs post fertilization by inverted microscopic method; set-up: species or system Danio rerio; conditions: in vivo
[16] = Toxicity in 6 hrs post fertilized zebrafish embryo assessed as teratogenic effect by measuring yolk edema up to 50 uM up to 120 hrs post fertilization by inverted microscopic method; set-up: species or system Danio rerio; conditions: in vivo
[17] = Toxicity in 6 hrs post fertilized zebrafish embryo assessed as teratogenic effect by measuring yolk absorption up to 50 uM up to 120 hrs post fertilization by inverted microscopic method; set-up: species or system Danio rerio; conditions: in vivo
[18] = Toxicity in 6 hrs post fertilized zebrafish embryo assessed as teratogenic effect by measuring growth retardation up to 50 uM up to 120 hrs post fertilization by inverted microscopic method; set-up: species or system Danio rerio; conditions: in vivo
[19] = Selectivity index, ratio of toxic concentration for hepatotoxicity in transgenic l-fabp:EGFP zebrafish embryo to EC50 for Ebolavirus H. sapiens-wt/1995/Kikwit-9510621; assay type: toxicity; conditions: read-out: Selectivity Index
[20] = Selectivity index, ratio of LC50 for toxicity in transgenic zebrafish embryo assessed as mortality to EC50 for Ebolavirus H. sapiens-wt/1995/Kikwit-9510621; conditions: read-out: Selectivity Index
[21] = tested on: Ebolavirus; assay: Antiviral activity against Ebolavirus H. sapiens-wt/1995/Kikwit-9510621 infected in human HeLa cells assessed as inhibition of viral infection at 2 uM treated simultaneously with viral infection and measured after 24 hrs by EboV GP immunostaining based high content imaging analysis; assay type: functional, organism-based
[22] = tested on: Ebolavirus; assay: Antiviral activity against Ebolavirus H. sapiens-wt/1995/Kikwit-9510621 infected in human HeLa cells assessed as inhibition of viral infection at 2 uM pretreated for 2 hrs followed by viral infection and measured after 24 hrs by EboV GP immunostaining based high content imaging analysis; assay type: functional, organism-based
[23] = tested on: HeLa; assay: Induction of lysosomotropism in human HeLa cells infected with Ebolavirus assessed as clustering of late endosomes/lysosomes in cytoplasm at 2 uM for 1 hr by Lysosensor DND189 staining based assay; assay type: functional, cell-based
In short: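 HeLa cells treated 1 h (2 μM; bafilomycin A1 0.01 μM as control), then LysoSensor DND 189 for 10 min. Washed and imaged live at 443/505 nm (dye) and 405/450 nm (compound). Fluorescence intensity/area quantified. Mean ± SD of 8 wells, about 3000 cells each, three independent experiments.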

[24] = tested on: HeLa; assay: Induction of lysosomotropism in human HeLa cells infected with Ebolavirus assessed as increase in fluorescence intensity of acid compartments at 2 uM for 1 hr by Lysosensor DND189 staining based assay; assay type: functional, cell-based
In short: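 HeLa cells were pretreated 1 h with compound (Bafilomycin A1 at 0.01 μM as acidification control), then stained with LysoSensor DND 189 for 10 min and washed. Live imaging at Ex/Em 443/505 nm. Fluorescence intensity per area was quantified by image analysis. Eight wells per point, about 3000 cells/well, mean ± SD, three independent experiments.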

[25] = tested on: HeLa; assay: Induction of lysosomotropism in human HeLa cells infected with Ebolavirus assessed as dense clustering in perinuclear region at 2 uM for 2 hrs by acridine orange staining based assay; assay type: functional, cell-based
In short: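 HeLa cells pretreated 2 h, then acridine orange for 30 min, washed and imaged. Total intensity and average area of acridine orange fluorescence quantified by high-content imaging. Mean ± SD of 8 wells, about 3000 cells each, three independent experiments.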

[26] = target: Procathepsin L (Homo sapiens) (UniProt P07711); assay: Inhibition of cathepsin L activity in human HeLa cells at 2 uM after 6 hrs by HCA; assay type: cell-based
[27] = tested on: HeLa; assay: Inhibition of lysosome fusion with autophagosome in human HeLa cells harboring GFP-LC3 assessed as increase in GFP-LC3-2 clustering at 2 uM after 4 hrs; assay type: functional, cell-based
In short: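 HeLa cells stably expressing GFP-LC3 were treated with compound for 4 h, then imaged. Total GFP clusters per cell were counted. Eight-well replicates, about 500 cells/well, mean ± SD, three independent experiments.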

[28] = tested on: HeLa; assay: Inhibition of lysosome fusion with autophagosome in human HeLa cells harboring GFP-LC3 assessed as increase in GFP-LC3-2 clustering up to 50 uM after 6 hrs by Western blot analysis; assay type: functional, cell-based
In short: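 HeLa cells were exposed to compound for 6 h, then lysed and analysed by Western blot.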

Chain of Albumin (P02768 whole entry): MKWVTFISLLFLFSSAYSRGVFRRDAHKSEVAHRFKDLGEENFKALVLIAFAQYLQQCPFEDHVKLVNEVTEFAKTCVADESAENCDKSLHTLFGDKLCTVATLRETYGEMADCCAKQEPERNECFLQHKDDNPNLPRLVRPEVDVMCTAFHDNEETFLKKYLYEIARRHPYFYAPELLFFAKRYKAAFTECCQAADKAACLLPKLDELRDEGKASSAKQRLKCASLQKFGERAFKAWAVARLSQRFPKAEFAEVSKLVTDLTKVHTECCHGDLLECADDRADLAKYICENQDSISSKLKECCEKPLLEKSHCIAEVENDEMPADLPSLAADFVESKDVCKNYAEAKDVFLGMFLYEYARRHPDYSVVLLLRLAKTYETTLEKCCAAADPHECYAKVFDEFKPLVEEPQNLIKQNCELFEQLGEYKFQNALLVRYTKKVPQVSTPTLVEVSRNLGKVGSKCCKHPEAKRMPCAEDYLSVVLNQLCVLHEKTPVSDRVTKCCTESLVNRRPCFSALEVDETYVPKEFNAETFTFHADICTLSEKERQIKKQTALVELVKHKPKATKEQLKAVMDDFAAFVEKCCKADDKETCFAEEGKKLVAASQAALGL
Chain of Procathepsin L (Homo sapiens) (P07711 114-333 limits assumed): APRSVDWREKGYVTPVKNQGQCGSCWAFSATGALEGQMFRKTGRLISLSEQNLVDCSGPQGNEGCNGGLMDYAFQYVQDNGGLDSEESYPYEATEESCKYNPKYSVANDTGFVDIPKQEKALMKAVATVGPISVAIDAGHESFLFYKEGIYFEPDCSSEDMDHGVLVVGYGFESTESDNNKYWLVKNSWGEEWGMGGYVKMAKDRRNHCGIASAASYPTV

Cl.Cl.Cl.Cl.c1cc(NCCCCN2CCOCC2)c2ccc3c(ccc4c(NCCN5CCOCC5)ccnc43)c2n1
EC90 [1]: 0.85 µM
EC50 [1]: 0.26 µM
EC50 [2]: 0.21 µM
EC90 [2]: 0.78 µM
CC50 at 2 h [3]: 2.4 µM
selectivity ratio [4]: 30
KSV [5]: 8.85 ×10⁴ /M
KSV [6]: 6.12 ×10⁴ /M
Activity [7]: Dose-dependent effect
LC50 [7]: 18.9 µM
Activity [8]: Non-Toxic
Activity [9]: Non-Toxic
Activity [10]: Non-Toxic
Activity [11]: Non-Toxic
Activity [12]: Non-Toxic
Activity [13]: Non-Toxic
Activity [14]: Non-Toxic
Activity [15]: Non-Toxic
Activity [16]: Non-Toxic
Activity [17]: Non-Toxic
Activity [18]: Non-Toxic
selectivity ratio [19]: 73
selectivity ratio [20]: 70 to 100
Activity [21]: Active
Activity [22]: Active
Activity [23]: Active
Activity [24]: Active
Activity [25]: Active
inhibition [26]: Active
inhibition [27]: Active
inhibition [28]: Active

Cl.Cl.Cl.Cl.c1cc(NCCN2CCOCC2)c2ccc3c(ccc4c(NCCN5CCOCC5)ccnc43)c2n1
EC90 [1]: < 5 µM
EC50 [1]: 0.7 µM
EC50 [2]: 0.55 µM
EC90 [2]: 1.36 µM
CC50 at 2 h [3]: > 20 µM
selectivity ratio [4]: > 28.5
KSV [5]: 1.13 ×10⁵ /M
KSV [6]: 8.12 ×10⁴ /M
Activity [7]: Dose-dependent effect
LC50 [7]: 72.1 µM
Activity [8]: Non-Toxic
Activity [9]: Non-Toxic
Activity [10]: Non-Toxic
Activity [11]: Non-Toxic
Activity [12]: Non-Toxic
Activity [13]: Non-Toxic
Activity [14]: Non-Toxic
Activity [15]: Non-Toxic
Activity [16]: Non-Toxic
Activity [17]: Non-Toxic
Activity [18]: Non-Toxic
selectivity ratio [19]: 103
selectivity ratio [20]: 70 to 100
Activity [21]: Active
Activity [22]: Active
Activity [23]: Active
Activity [24]: Active
Activity [25]: Active
inhibition [26]: Active
inhibition [27]: Active
inhibition [28]: Active

— ChEMBL document CHEMBL4330057, “Second generation of diazachrysenes: Protection of Ebola virus infected mice and mechanism of action” (Eur J Med Chem, 2019)
